According to publication PMC12069892 (Acta Pharmaceutica Sinica. B, 2025):
pIC50: −log10 of the molar value. ≈ marks a conversion by molar mass, not a printed value.

Columns and labels:
P. aeruginosa DK2 [1] = assay: MIC by micro broth dilution; assay type: cell-based, Pseudomonas aeruginosa; details: for MIC: Pseudomonas aeruginosa, DK2, 18 h, read-out: MIC, derivative alone, P. aeruginosa DK2, 18 h, 100% growth inhibition; for MIC, antibiotic alone: P. aeruginosa DK2
P. aeruginosa DK2 [2] = assay: Resistance assay by serial passaging; assay type: cell-based, Pseudomonas aeruginosa; details: passaged with PB alone (64 μg/mL); start 256 μg/mL
P. aeruginosa DK2 [3] = assay: Time-kill assay; assay type: cell-based, Pseudomonas aeruginosa; details: for Effect on bacterial growth when used alone (time-kill): A22 10 or 20 μmol/L, PB 0.5 or 1 μg/mL
P. aeruginosa DK2 [4] = assay: Oxidative stress; assay type: cell-based, Pseudomonas aeruginosa; details: PB 0.25 or 0.5 μg/mL; 15 or A22 4 or 8 μg/mL, with or without PB
Summary of the method: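 Culture diluted to 0.01 and treated with compounds. At OD600 1.0, 3 mL collected, washed in 1 mL PBS, then resuspended in PBS with 0.2 mol/L H2O2 and shaken 15 min at 37 ℃. Suspensions diluted 10^1–10^7 in PBS, 5 μL spotted onto LB agar, and incubated 37 ℃ for 1–2 days before colony counting.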

HUVEC = assay: Mammalian cytotoxicity, CCK8; assay type: cell-based; details: Homo sapiens, 24 h, read-out: HUVEC IC50, CCK8, 1 day incubation
Summary of the method: (§1)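 Cells seeded at 10,000 per well in medium with 10% serum. Serially diluted compound added 24 h later and incubated 1 day. Viability measured with CCK8 reagent per kit instructions and expressed as percent of vehicle-treated cells (set to 100).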

P. aeruginosa DK2 [5] = assay: Bacterial ATP level assay; assay type: cell-based, Pseudomonas aeruginosa
Summary of the method: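 Cells treated with compounds singly and in combination and harvested at OD600 = 1.0 (2 mL), centrifuged, then extraction solution added. Lysed by sonication in an ice bath; extract kept on ice. Absorbance read at 340 nm at 10 s and again after 3 min at 25 ℃ using a commercial ATP kit. ATP expressed relative to control.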

CYP2D6 = CYP2D6 (Homo sapiens, UniProt P10635); assay: Human CYP450 inhibition assay; assay type: in vitro ADME
Chain of CYP2D6 (P10635 whole entry): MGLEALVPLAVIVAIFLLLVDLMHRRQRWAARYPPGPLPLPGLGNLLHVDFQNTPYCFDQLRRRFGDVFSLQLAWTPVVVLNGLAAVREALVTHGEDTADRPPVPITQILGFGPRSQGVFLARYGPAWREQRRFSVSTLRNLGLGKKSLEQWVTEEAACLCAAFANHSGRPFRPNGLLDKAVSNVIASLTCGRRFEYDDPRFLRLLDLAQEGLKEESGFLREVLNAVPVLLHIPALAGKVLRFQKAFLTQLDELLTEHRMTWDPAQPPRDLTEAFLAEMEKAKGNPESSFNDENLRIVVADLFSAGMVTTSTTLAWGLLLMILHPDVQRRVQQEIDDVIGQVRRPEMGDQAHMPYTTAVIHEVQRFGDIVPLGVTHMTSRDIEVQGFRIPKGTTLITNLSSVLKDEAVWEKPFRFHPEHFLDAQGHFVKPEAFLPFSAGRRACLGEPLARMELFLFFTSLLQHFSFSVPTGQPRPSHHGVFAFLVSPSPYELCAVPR

[6] = Plasma protein binding assay; assay type: in vitro ADME; details: human
Summary of the method: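 Equilibrium dialysis: compound-spiked plasma placed on the donor side, blank buffer on the receiver side, 5 h at 37 ℃; T0 plasma samples also taken. Donor and receiver aliquots matrix-matched with the opposite matrix. Quenched with acetonitrile containing internal standard, vortexed, centrifuged 4000×g 10 min, and supernatant diluted with water. Analysed by LC–MS/MS alongside reference compounds.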

P. aeruginosa DK2 [7] = assay: Intracellular ROS detection; assay type: cell-based, Pseudomonas aeruginosa; details: alone and in combination with PB
Summary of the method: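 Drug-treated bacteria collected and suspended in DCFH-DA (final 10 μmol/L), then incubated 20 min at 37 ℃. Cells resuspended in LB, centrifuged 5000 rpm for 5 min and washed to remove free probe. Fluorescence read at 488 nm excitation and 525 nm emission.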

[8] = Stability in liver microsomes; assay type: in vitro ADME, human
P. aeruginosa DK2 [9] = assay: Biofilm production assay; assay type: cell-based, Pseudomonas aeruginosa
Summary of the method: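 Overnight LB culture (37 ℃, 200 rpm) diluted to OD600 0.01 and treated with compound alone or with polymyxin B. Cells inoculated 1:100 into CPG medium and grown 24 h at 37 ℃, then stained 30 min with 0.1% crystal violet. After water rinses and 1 h air drying, dye solubilised in 95% ethanol; OD570 read. For imaging, coverslip biofilms washed with PBS (pH 7.2), dried 60 ℃ 30 min, stained 15 min with acridine orange/ethidium bromide and examined by confocal microscopy.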

293 T = assay: Mammalian cytotoxicity, CCK8; assay type: cell-based; details: Homo sapiens, HEK-293T, 24 h, read-out: 293 T IC50, CCK8, 1 day incubation
Summary of the method: as §1

[10] = Stability in liver microsomes; assay type: in vitro ADME, mouse
CYP2C8 = molecular target: T1, CYP2C8 (Homo sapiens, UniProt P10632); assay: Human CYP450 inhibition assay; assay type: in vitro ADME
T1 sequence (P10632 1-490): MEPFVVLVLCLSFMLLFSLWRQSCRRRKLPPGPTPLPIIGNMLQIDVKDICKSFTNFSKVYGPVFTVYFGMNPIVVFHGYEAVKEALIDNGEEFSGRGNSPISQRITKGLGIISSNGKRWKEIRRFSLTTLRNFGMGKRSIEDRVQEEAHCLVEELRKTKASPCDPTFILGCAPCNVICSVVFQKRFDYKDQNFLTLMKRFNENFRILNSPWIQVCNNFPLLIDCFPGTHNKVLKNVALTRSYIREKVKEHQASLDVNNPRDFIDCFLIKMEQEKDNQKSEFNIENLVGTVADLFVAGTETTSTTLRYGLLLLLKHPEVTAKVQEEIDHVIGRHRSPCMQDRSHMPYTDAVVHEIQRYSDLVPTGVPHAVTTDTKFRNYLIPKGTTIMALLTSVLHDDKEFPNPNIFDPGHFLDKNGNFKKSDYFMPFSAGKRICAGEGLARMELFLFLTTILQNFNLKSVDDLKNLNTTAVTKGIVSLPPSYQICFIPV

P. aeruginosa DK2 [11] = assay: Intracellular NADH oxidase; assay type: cell-based, Pseudomonas aeruginosa
Summary of the method: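 Bacteria treated with compounds singly and in combination; 1 mL harvested at OD600 = 1.0. NOX activity measured with a commercial kit by its extraction method and expressed as relative activity.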

CYP1A2 = molecular target: T2, CYP1A2 (Homo sapiens, UniProt P05177); assay: Human CYP450 inhibition assay; assay type: in vitro ADME
T2 sequence (P05177 1-516): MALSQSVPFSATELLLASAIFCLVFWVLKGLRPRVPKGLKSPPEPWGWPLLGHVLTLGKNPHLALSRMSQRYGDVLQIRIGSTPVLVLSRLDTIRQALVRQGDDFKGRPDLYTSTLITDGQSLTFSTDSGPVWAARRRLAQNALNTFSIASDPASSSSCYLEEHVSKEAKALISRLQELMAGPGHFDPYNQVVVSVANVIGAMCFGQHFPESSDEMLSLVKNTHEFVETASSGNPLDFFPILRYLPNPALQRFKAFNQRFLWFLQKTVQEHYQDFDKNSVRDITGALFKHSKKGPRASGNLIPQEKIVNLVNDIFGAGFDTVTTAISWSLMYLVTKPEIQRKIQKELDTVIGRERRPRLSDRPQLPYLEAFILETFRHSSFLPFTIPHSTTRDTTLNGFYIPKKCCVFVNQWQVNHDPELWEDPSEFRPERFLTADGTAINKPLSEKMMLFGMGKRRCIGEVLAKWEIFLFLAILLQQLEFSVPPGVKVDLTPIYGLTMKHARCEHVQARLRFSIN

CYP2B6 = molecular target: T3, CYP2B6 (Homo sapiens, UniProt P20813); assay: Human CYP450 inhibition assay; assay type: in vitro ADME
T3 sequence (P20813 1-491): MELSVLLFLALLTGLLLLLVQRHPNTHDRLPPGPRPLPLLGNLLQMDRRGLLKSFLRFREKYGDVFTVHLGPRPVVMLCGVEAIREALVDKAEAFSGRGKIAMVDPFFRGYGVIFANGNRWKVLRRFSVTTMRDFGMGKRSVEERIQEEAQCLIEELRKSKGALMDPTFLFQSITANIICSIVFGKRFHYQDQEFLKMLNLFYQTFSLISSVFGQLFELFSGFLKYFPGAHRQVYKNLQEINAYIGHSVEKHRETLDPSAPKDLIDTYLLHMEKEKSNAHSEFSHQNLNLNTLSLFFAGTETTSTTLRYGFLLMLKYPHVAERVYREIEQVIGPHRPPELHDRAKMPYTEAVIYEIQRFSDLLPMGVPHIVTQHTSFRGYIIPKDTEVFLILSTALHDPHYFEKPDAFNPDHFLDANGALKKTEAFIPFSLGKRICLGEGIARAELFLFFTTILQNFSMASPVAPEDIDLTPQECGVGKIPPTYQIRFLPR

P. aeruginosa DK2 [12] = assay: Murine wound infection model; assay type: in vivo, BALB/c female mice; details: mouse
Summary of the method: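 Female mice, 6–8 weeks old and 20–22 g, were anesthetized with 4% chloral hydrate and shaved dorsally. A ~5 mm wound was made and inoculated with 30 μL DK2 (5 × 10^8 CFU). From 48 h post-infection, wounds received saline, polymyxin alone, or polymyxin plus test compound twice daily. Test compound was given in saline with 0.1% Tween 80 and polymyxin in saline. Wounds and body weight were monitored daily. Wound tissue was homogenized in sterile PBS and plated for CFU.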

Water solubility assay = assay type: physicochemical; details: thermodynamic from solid
Summary of the method: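 Standard curve made from methanol solutions (0.56–0.0011 mg/mL) using HPLC UV peak area at 254 nm. Excess solid stirred in water for 24 h to give a […] solution, then analysed by HPLC at 254 nm. Solubility calculated from the standard curve.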

CYP2C19 = CYP2C19 (Homo sapiens, UniProt P33261); assay: Human CYP450 inhibition assay; assay type: in vitro ADME; details: Inhibition for CYP isoforms IC50, 2C19, human liver microsomes, 40 min
Chain of CYP2C19 (P33261 whole entry, canonical isoform): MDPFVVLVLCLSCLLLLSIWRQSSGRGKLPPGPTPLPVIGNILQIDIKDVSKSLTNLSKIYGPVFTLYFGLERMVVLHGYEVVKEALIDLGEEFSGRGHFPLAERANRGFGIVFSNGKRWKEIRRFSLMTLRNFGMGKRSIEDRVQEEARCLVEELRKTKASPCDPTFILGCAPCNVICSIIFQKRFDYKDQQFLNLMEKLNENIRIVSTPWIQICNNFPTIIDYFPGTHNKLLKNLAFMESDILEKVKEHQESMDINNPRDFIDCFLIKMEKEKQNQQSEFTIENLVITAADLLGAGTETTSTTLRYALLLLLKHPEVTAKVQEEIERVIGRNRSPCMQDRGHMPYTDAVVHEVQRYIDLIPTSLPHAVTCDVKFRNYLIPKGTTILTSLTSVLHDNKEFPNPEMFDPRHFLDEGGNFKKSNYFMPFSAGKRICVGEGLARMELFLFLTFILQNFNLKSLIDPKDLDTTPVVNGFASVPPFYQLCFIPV

P. aeruginosa PAO1 = assay: C. elegans liquid medium killing and rescue assay; assay type: in vivo, Caenorhabditis elegans
hERG potassium channels = hERG potassium channels (Homo sapiens, UniProt Q12809); assay: hERG channel Qpatch assay; assay type: cell-based
Chain of hERG potassium channels (Q12809 whole entry): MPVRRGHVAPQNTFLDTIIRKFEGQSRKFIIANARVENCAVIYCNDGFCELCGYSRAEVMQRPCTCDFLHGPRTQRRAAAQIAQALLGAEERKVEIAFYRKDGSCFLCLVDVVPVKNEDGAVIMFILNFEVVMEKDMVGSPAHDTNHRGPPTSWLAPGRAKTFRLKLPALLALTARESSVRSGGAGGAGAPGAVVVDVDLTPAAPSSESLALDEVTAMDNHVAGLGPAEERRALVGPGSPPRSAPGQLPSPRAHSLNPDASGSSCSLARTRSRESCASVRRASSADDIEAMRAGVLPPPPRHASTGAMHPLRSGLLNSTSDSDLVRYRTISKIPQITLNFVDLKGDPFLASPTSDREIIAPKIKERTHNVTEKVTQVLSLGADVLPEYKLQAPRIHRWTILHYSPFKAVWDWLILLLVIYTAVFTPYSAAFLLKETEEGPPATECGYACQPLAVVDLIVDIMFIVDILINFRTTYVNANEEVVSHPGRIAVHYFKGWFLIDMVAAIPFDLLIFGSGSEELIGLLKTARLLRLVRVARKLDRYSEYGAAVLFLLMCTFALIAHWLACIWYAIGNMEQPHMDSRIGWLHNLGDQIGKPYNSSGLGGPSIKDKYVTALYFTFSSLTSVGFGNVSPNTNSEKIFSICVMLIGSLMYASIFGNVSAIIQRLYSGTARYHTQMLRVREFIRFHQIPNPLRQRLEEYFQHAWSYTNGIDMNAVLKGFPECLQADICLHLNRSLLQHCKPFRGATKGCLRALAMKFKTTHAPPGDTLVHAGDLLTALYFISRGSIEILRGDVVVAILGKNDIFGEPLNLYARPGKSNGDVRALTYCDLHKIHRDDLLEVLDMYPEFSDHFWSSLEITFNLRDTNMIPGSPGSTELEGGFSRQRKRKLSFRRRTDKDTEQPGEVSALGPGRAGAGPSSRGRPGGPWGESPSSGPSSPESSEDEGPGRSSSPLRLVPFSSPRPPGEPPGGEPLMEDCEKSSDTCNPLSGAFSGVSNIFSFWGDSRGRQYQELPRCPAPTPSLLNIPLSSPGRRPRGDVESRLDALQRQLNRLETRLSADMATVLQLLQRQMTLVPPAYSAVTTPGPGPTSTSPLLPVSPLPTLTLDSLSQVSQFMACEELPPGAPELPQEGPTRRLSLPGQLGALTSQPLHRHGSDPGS

CYP2C9 = CYP2C9 (Homo sapiens, UniProt P11712); assay: Human CYP450 inhibition assay; assay type: in vitro ADME
Chain of CYP2C9 (P11712 whole entry): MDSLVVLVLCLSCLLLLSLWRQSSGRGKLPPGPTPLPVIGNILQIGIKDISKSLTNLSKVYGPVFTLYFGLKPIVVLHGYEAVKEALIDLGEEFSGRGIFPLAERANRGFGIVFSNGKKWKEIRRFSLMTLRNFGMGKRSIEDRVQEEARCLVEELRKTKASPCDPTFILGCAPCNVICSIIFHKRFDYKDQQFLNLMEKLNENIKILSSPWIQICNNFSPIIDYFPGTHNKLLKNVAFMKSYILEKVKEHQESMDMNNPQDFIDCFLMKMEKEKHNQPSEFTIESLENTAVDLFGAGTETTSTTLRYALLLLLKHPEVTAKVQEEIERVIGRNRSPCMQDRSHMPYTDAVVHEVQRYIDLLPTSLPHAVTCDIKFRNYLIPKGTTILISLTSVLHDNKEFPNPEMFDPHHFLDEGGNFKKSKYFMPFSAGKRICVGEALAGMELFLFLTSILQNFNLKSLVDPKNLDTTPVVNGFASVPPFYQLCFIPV

CYP3A4 = CYP3A4 (Homo sapiens, UniProt P08684); assay: Human CYP450 inhibition assay; assay type: in vitro ADME
Chain of CYP3A4 (P08684 whole entry): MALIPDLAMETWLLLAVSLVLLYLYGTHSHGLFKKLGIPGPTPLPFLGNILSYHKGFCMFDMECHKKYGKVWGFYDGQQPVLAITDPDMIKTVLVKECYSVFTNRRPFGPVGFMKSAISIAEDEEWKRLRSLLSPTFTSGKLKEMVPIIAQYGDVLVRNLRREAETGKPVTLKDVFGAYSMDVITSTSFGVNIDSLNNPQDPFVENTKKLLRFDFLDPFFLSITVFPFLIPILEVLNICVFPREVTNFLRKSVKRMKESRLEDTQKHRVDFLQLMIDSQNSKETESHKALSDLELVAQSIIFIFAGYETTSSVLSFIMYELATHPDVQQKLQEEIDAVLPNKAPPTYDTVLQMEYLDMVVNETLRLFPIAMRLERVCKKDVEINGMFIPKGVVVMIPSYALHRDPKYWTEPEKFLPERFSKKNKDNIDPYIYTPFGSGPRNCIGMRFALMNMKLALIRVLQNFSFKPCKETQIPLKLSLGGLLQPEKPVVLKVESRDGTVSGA

O=C(Nc1ccc([N+](=O)[O-])cc1C(F)(F)F)c1cc(F)ccc1O [A25]
MIC (P. aeruginosa DK2 [1]): 50 to 100 µM (≈ 17.2 to 34.4 µg/mL)

Polymyxin B [reference compound]
MIC of PB after 14 generations (P. aeruginosa DK2 [2]): 1024 mg/L
Effect on bacterial growth when used alone (time-kill) (P. aeruginosa DK2 [3]): neither A22 (10 μmol/L = 3.67 μg/mL, or 20 μmol/L = 7.34 μg/mL) nor PB (0.5 or 1 μg/mL) significantly affected bacterial growth
MIC, antibiotic alone (P. aeruginosa DK2 [1]): 256 mg/L
CFU under oxidative stress (H2O2) (P. aeruginosa DK2 [4]): did not reduce CFU

O=C(Nc1ccc(C(F)(F)F)cc1C(F)(F)F)c1cc(F)ccc1O [A22]
pIC50 (HUVEC): < 3.82
ATP levels, monotherapy (P. aeruginosa DK2 [5]): reduced ATP levels
Reduction in ATP levels, combined with PB (P. aeruginosa DK2 [5]): even more pronounced
pIC50 (CYP2D6): 5.73
fraction unbound at 5 h [6]: 0.0206
ROS levels (P. aeruginosa DK2 [7]): significantly elevating ROS levels
HLM Remaining (t = 1 h) ([8]; human liver microsomes): 23.96%
half-life ([8]; human, liver microsomes, pH 7.4): 29.1 min
Inhibitory effect on biofilm formation, combination (P. aeruginosa DK2 [9]; 8 μg/mL A22 with 0.25 or 0.5 μg/mL PB): significantly enhanced
Biofilm formation, A22 alone (P. aeruginosa DK2 [9]; 4 and 8 μg/mL, crystal violet and CLSM): potent inhibitory activity against biofilm formation
pIC50 (293 T): < 3.82
Time of complete inhibition of bacterial growth (P. aeruginosa DK2 [3]; A22 10 μmol/L with PB 1 μg/mL): 36 h
Time of complete inhibition of bacterial growth (P. aeruginosa DK2 [3]; A22 20 μmol/L with PB 1 μg/mL): 24 h
Effect on bacterial growth when used alone (time-kill) (P. aeruginosa DK2 [3]): neither A22 (10 μmol/L = 3.67 μg/mL, or 20 μmol/L = 7.34 μg/mL) nor PB (0.5 or 1 μg/mL) significantly affected bacterial growth
Time of first substantial reduction in CFUs (P. aeruginosa DK2 [3]; A22 combined with PB): 2 h
MLM Remaining (t = 1 h) ([10]; mouse liver microsomes): 46.31%
half-life ([10]; mouse, liver microsomes, pH 7.4): 54.4 min
MIC (P. aeruginosa DK2 [1]): > 1000 µM
pIC50 (CYP2C8): 5.58
NOX activity, compound alone (P. aeruginosa DK2 [11]): significantly increased
NOX activity, in combination with PB (P. aeruginosa DK2 [11]): further significant increase
CFU under oxidative stress (H2O2) (P. aeruginosa DK2 [4]): significantly reduced CFU
pIC50 (CYP1A2): 5.21
pIC50 (CYP2B6): < 4.48
Bacterial load in infected wounds, combination (P. aeruginosa DK2 [12]; A22 10 mg/kg and PB 1 mg/kg, versus control and monotherapy): significantly reduced bacterial loads in the infected wounds
Bacterial load in infected wounds, monotherapy (P. aeruginosa DK2 [12]; A22 10 mg/kg or PB 1 mg/kg, after 7 days of treatment): neither A22 monotherapy (10 mg/kg) nor PB monotherapy (1 mg/kg) exhibited significant antibacterial effects
solubility at 24 h (Water solubility assay): 4 µg/mL (≈ 10.9 µM)
pIC50 (CYP2C19): 4.69
Survival of PAO1-infected worms, combination (P. aeruginosa PAO1; 8 μg/mL A22 and 8 μg/mL PB): synergistically extended the lifespan of the worms
Survival of PAO1-infected worms, monotherapy (P. aeruginosa PAO1; C. elegans N2 infected with P. aeruginosa PAO1): neither A22 nor PB had significant therapeutic effects
pIC50 (hERG potassium channels): 5.16
pIC50 (CYP2C9): 6.54
pIC50 (CYP3A4): < 4.48

Colistin [reference compound]
MIC, antibiotic alone (P. aeruginosa DK2 [1]): > 256 mg/L

O=C(Nc1ccc([N+](=O)[O-])cc1O)c1cc(F)ccc1O [A20]
MIC (P. aeruginosa DK2 [1]): 50 to 100 µM (≈ 14.6 to 29.2 µg/mL)

O=C(NNc1ccc([N+](=O)[O-])cc1Cl)c1cc(F)ccc1O [A3]
MIC (P. aeruginosa DK2 [1]): 50 to 100 µM (≈ 16.3 to 32.6 µg/mL)
